Autophagy HCS – alters autophagy in cells. calls only at 10 µM (by protocol). MEF GFP-LC3 puncta imaging; test concentration mostly 10 µM. AID 463193. 190,000 compounds, 0.98% hits;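 active = percentage of spot-positive cells more than 3 SD above its plate mean, without a fluorescence outlier flag or 80% toxicity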;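 also: spot-positive cell cutoff set from DMSO-treated cells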
bCat nuc transl – modulators of beta-catenin nuclear translocation; HeLa beta-catenin nuclear translocation, immunofluorescence imaging; nuclear translocation activity, % at 5 µM; 190,000 compounds, 0.3% hits; AID 1665;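 active = nuclear translocation activity above 50% at 5 µM, with a well cell count of 50 or more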;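 also: per-cell ratio of nuclear to cytoplasmic median beta-catenin stain intensity; plate controls were DMSO negative control for no effect and GSK-3 inhibitor IX positive control for full effect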
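Read-out: Nuclear/cytoplasmic beta-catenin signal ratio, % activation | Assay system: Human HeLa cell line | Times: 24 h compound exposure at 37°C, 5% CO2 | Signal: Fluorescence imaging of beta-catenin antibody stain plus DAPI | Dosing: 5 µM primary, 0.02–20 µM confirmation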
CHOP inh – CHOP inhibition in unfolded protein response; inhibition, % at 10 µM; CHO-K1 CHOP-promoter luciferase, tunicamycin-induced, 15-18 h; 220,000 compounds, 3.8% hits;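 active = compounds that reduced the stress-induced luciferase reporter signal by more than about 70% of percent inhibition, limit read from the data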;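 also: 0% = tunicamycin plus vehicle and 100% = wells without tunicamycin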
MT stabilize HCS – microtubule stabilization, imaging screen | HeLa tubulin immunostaining HCS, 24 h; share of cells brighter than vehicle mean+2SD | % tubulin-high responders, % at 10 µM | 200,000 compounds, 0.83% hits;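 active = plate Z-score above 3 for both tubulin-high and condensed-nucleus cell shares, with cell loss under 80%, at 10 µM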;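 also: anti alpha tubulin signal scored within the nucleus-defined area of each cell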
L major viab – Leishmania major promastigote growth inhibition | Leishmania major promastigotes, resazurin fluorescence viability | AID 1063 | inhibition, % at 10 µM | 200,000 compounds, 9% hits; in the data active = inhibition above about 50%;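 also: promastigotes grown with compound for 44 hours at 28 °C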
Dynein transport – blocks dynein driven cargo transport along microtubules. 3617.4 mouse cells, GR-EGFP nuclear translocation imaging; test concentration mostly 20 µM; stimulated with dexamethasone, 1 µM; active compounds read low. 220,000 compounds, 0.47% hits. z-score, hits read low;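 active = plate z-score of nuclear minus cytoplasmic receptor signal below a set negative limit, without overly bright fluorescence or cell loss, cut at about -3.5 in these data, passing the limit was not always enough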;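 also: z-score of nuclear minus cytoplasmic ring GR-EGFP intensity difference per well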
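Also added: dexamethasone, 1.0 µM final. Medium: tet-free, stripped-serum medium. Detection: fixed, Hoechst-stained cells imaged at 10x for EGFP. Read-out: nuclear-to-cytoplasmic GR-EGFP distribution per well. Times: induction 48 h, compound 1 h, agonist 30 min.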
* marks the source's active call; other numbers are inactive results; i = inactive; nt = not tested or not shown; + = active, no number. Only some compounds are listed: those with a hit (about 12% of all), similar ones and a draw of the others.

SMILES	Autophagy HCS	bCat nuc transl	CHOP inh	MT stabilize HCS	L major viab	Dynein transport
CC(=O)c1cccc(CN2CCCC(C(=O)c3ccc4c(c3)OCO4)C2)c1 (stereo not given)	i	-0.1	11.3	2.9	99.5*	0.909
COc1ccccc1N1CCN(C(=O)COc2cc(C)cc(C)c2)CC1	i	-4.9	32.2	3.5	8.1	-0.775
CCOC(=O)c1nn(-c2cccc(OC)c2)c2nc(Nc3ccccc3)cc(=O)n12	+	nt	10.0	2.5	-3.5	0.605
COC(=O)[C@@]1(Cc2ccc(F)cc2)[C@H]2c3cc(C(=O)N(C)C)n(Cc4ccccc4)c3C[C@H]2CN1C(=O)c1ccccc1	i	-4.7	63.7	5.8	39.2	-0.441
CC1CCN(S(=O)(=O)c2ccc(Br)s2)CC1	i	nt	75.0*	2.5	4.6	2.43
CCOc1ccc2nc(SCC(=O)NCc3ccc4c(c3)OCO4)[nH]c2c1	i	-1.9	17.8	3.4	0.6	-0.0563
COc1ccc(/C(C)=N\Nc2nc(-c3ccccc3)cc(=O)[nH]2)cc1	i	-2.0	10.6	2.4	-3.6	-0.264
CC(C)N(Cc1cc2ccccc2[nH]c1=O)C(=O)C1CCCCC1	+	-2.4	17.7	1.3	0.8	-0.398
Cc1cc(CCCCCCCCc2cc(C)cc(=O)o2)oc(=O)c1	i	1.7	16.0	4.3	-3.2	-0.0607
CN(Cc1ccccc1F)c1nc(-c2cccs2)nc2ccccc12	i	-0.1	42.1	2.4	79.2*	-0.37
CCC(CO)n1c(=S)[nH]c2cc(OC)c(OC)cc2c1=O (stereo not given)	i	0.5	-31.5	4.9	6.0	-0.224
COc1ccc(/C=N/NC(=O)c2nn(-c3ccc(Cl)cc3)c(=O)c3c(N)scc23)cc1	i	-1.9	9.6	2.1	69.2*	-0.482
O=C(NCc1ccco1)/C(=C\c1cccnc1)NC(=O)c1ccccc1F	i	1.2	0.7	1.5	52.6*	-0.0401
COc1ccc(S(=O)(=O)N2CCCC2C(=O)Nc2ccc(C(C)=O)cc2)cc1 (stereo not given)	i	0.0	-1.8	4.1	-4.2	-0.51
Cc1cc(C(=O)COc2cccc3cccnc23)c(C)n1C	i	0.2	4.4	2.1	-4.0	-0.947
O=C(CNC(=O)c1ccccc1)N/N=C/c1ccc([N+](=O)[O-])o1	i	0.1	-30.1	3.8	99.3*	-0.0637
CCCCOc1cccc(C2C(C(=O)c3cccs3)=C(O)C(=O)N2Cc2cccnc2)c1 (stereo not given)	i	nt	-6.5	4.5	-6.3	-0.0674
O=C(NCCc1ccc(Cl)cc1)C1CCN(S(=O)(=O)N2CCC3(CC2)OCCO3)CC1	i	-0.6	-2.1	6.0	-1.9	0.511
Cc1cc2cc(C)c(NCCNC(=O)c3ccccc3)nc2cc1C	i	0.5	90.0*	2.1	13.3	-0.845
CCc1ccc(C(=O)COC(=O)C(Cc2ccccc2)NC(=O)c2ccc(Cl)cc2)cc1 (stereo not given)	i	3.2	37.3	1.6	75.2*	0.959
C#CCn1c(=NC(=O)c2ccc(S(=O)(=O)N3CCCc4ccccc43)cc2)sc2cc(S(N)(=O)=O)ccc21	i	-1.2	5.1	2.1	99.5*	-0.022
CC(CCc1ccccc1)NCC#N (stereo not given)	nt	0.7	-9.1	nt	nt	0.329
O=C(NC1CCCCC1)N(Cc1cc2cc3c(cc2[nH]c1=O)OCCO3)C1CCCCC1	i	-0.8	31.6	2.7	68.8*	0.369
CCn1c(C)nc2cc(C(=O)N/N=C/c3ccc(OC)cc3)ccc21	i	-0.1	-10.3	4.1	-1.9	-0.248
Cc1ccc(Nc2cc(C)nn2-c2nc(C)cc(C)n2)cc1	i	-2.2	-88.4	1.6	92.1*	2.41
SMILES	Autophagy HCS	bCat nuc transl	CHOP inh	MT stabilize HCS	L major viab	Dynein transport
COCCCNCCCCSc1ccc(Cl)cc1	i	0.2	-12.8	2.3	95.3*	-0.136
NS(=O)(=O)c1ccc(NCc2cc(Cl)ccc2OCc2ccc(F)cc2)cc1	i	nt	40.5	2.3	54.4*	0.266
O=C(COC(=O)c1ccc2c(c1)C(=O)N(CCc1ccccc1)C2=O)Nc1ccc(OC(F)F)cc1	i	1.2	20.1	2.0	-7.4	-0.294
CC(=O)c1ccc(OCC(O)CN2CCC(C)CC2)cc1 (stereo not given)	i	-0.2	3.9	8.7	87.5*	1.1
COc1ccc(NS(=O)(=O)c2ccc3oc(Nc4ccc5c(c4)OCCO5)nc3c2)cc1	i	-0.9	57.2	2.2	92.7*	-0.599
Cc1c(C(=O)OCCOC(C)C)[nH]c2c1C(=O)CC(c1ccco1)C2 (stereo not given)	i	118.1*	nt	6.5	5.4	-0.406
Fc1ccc(-c2nnn3c2nc(NCc2ccccc2)c2ccccc23)cc1	nt	0.6	7.6	nt	nt	-0.54
CCCOCCc1nnc(N)s1	nt	1.7	9.6	nt	nt	0.313
Cc1ccc(NC(=O)CCn2cc(C(F)(F)F)ccc2=O)cc1	nt	-0.4	7.3	nt	nt	-0.0918
O=C(O)c1cccc(NC(=O)c2ccc3c(c2)C(=O)N(CC2CCCO2)C3=O)c1 (stereo not given)	i	nt	39.8	1.0	-4.4	-1.04
CC(=O)c1ccccc1OCCOCCOCCOc1ccccc1C(C)=O	i	-2.8	6.2	1.1	-4.4	-0.23
COc1ccc(-c2ccc(-c3noc(-c4ccco4)n3)c(OC)n2)cc1	i	-0.3	72.0*	3.9	16.2	1.58
NS(=O)(=O)c1ccc(NCc2ccccc2OCc2ccccc2F)cc1	i	4.5	30.5	1.4	13.5	0.0867
c1ccc2c(c1)CCN(C1=Nc3cccc4cccc1c34)C2	i	3.1	-1.7	34.0	69.0*	0.535
Cc1cc(C)cc(NC(=S)NC2CC3CCCC(C2)N3C2CCCC2)c1 (stereo not given)	i	-0.9	2.1	2.7	52.9*	-0.666
COc1ccc(-c2ccc(-c3noc(-c4ccccc4F)n3)c(OC)n2)cc1	i	nt	73.9*	2.3	-3.5	-0.442
CN1C(=O)/C(=C/c2ccccc2OCc2cccc(F)c2)N(C)C1=S	i	nt	31.8	1.4	80.2*	-1.21
Cc1cc(C)c(OCCN2C(=O)NC(C)(C)C2=O)c(Cl)c1	i	nt	9.2	3.9	7.6	-0.457
CC1CCCCC1NC(=O)CCCn1c(=S)[nH]c2ccccc2c1=O (stereo not given)	i	nt	26.4	2.4	4.0	1.09
O=C(c1ccco1)N1CCCN(Cc2nc(Cc3ccccc3)no2)CC1	i	1.2	0.8	2.4	-2.9	-0.391
CSc1cccc(NC(=S)N(CCCN2CCC(C)CC2)Cc2cccs2)c1	i	-1.6	20.8	1.6	60.8*	-0.137
